Legend:
Assay type in all cases: cell-based
[1] = tested on: Molm-16 cell line; experiment: Cell growth assay; settings: Molm-16, ratio of IC50
[2] = tested on: STAT1, STAT2, STAT4, STAT5A/B, and STAT6 proteins; experiment: Western blotting analysis of other STAT proteins in Molm-16 and SU-DHL-1 cells; settings: 10 μM; Molm-16 4 h, SU-DHL-1 18 h
Summary of the method: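 Molm-16 cells were treated for 4 h and SU-DHL-1 cells for 18 h, with test compound at 0.01–10 μM and control compounds at 10 μM. Cells were lysed and run on SDS–PAGE, then transferred to PVDF and blocked 1 h in 5% blocker in TBST. Blots were probed with primary then secondary antibodies against STAT family members and developed by chemiluminescence.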

[3] = tested on: SU-DHL-1 cell line; experiment: Cell growth assay; settings: SU-DHL-1, up to 10 μM
[4] = biological target: T1, STAT3 protein (Homo sapiens, UniProt P40763); experiment: Western blotting of STAT3 degradation in SU-DHL-1 cells; settings: SU-DHL-1, concentrations up to 10 μM
T1 sequence (P40763 whole entry): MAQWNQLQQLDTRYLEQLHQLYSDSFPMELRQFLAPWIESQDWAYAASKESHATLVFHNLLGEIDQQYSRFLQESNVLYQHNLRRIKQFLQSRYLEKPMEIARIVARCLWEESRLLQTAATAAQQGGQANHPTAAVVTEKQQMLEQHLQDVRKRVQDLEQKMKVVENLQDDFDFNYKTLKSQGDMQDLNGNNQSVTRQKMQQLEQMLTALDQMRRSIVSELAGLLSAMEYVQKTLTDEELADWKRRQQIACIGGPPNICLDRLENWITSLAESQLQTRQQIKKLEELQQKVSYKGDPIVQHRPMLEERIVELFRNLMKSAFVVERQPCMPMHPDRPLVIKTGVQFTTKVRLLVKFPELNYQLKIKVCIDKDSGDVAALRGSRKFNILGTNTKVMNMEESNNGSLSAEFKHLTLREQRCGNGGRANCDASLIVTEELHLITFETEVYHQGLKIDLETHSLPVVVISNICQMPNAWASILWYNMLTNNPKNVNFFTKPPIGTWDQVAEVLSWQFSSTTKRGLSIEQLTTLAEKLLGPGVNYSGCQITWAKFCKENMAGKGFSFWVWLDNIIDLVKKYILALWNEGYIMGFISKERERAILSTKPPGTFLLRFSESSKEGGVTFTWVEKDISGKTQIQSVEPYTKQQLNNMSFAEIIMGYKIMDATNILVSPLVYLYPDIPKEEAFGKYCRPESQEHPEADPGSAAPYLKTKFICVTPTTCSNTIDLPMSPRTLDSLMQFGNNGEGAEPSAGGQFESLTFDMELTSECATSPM

[5] = biological target: T1, STAT3 protein; experiment: Western blotting of STAT3 degradation in Molm-16 cells

Compound | times less potent than SD-36 in cell growth inhibition [1] [times] | effect on the levels of any STAT protein [2] | effect on cell viability [3] | effect on the levels of STAT3 and pSTAT3^Y705 [4] | degradation of total STAT3 and pSTAT3^Y705 proteins ([5]; Molm-16, concentrations up to 10 μM) | effect on the level of total STAT3 protein ([5]; Molm-16, 4 h, concentrations up to 1 μM) | effect on the level of pSTAT3^Y705 protein ([5]; Molm-16, 4 h, up to / at 1 μM)
CN1C(=O)CCC(N2Cc3c(C#CCCCCCC(=O)N4CC[C@H]5CC[C@@H](C(=O)N[C@@H](CCC(N)=O)C(=O)NC(c6ccccc6)c6ccccc6)N5C(=O)[C@@H](NC(=O)c5cc6cc(C(F)(F)P(=O)(O)O)ccc6[nH]5)C4)cccc3C2=O)C1=O (stereo partly drawn) [SD-36Me, ((2-(((5S,8S,10aR)-8-(((S)-5-Amino-1-(benzhydrylamino)-1,5-dioxopentan-2-yl)carbamoyl)-3-(8-(2-(1-methyl-2,6-dioxopi-peridin-3-yl)-1-oxoisoindolin-4-yl)oct-7-ynoyl)-6-oxodecahydropyrrolo[1,2-a][1,5]diazocin-5-yl)carbamoyl)-1H-indol-5-yl)difluoromethyl)phosphonic Acid] | 400 | no effect | no effect | no effect | completely ineffective |  | 
CC(=O)N1CC[C@H]2CC[C@@H](C(=O)N[C@@H](CCC(N)=O)C(=O)NC(c3ccccc3)c3ccccc3)N2C(=O)[C@@H](NC(=O)c2cc3cc(C(F)(F)P(=O)(O)O)ccc3[nH]2)C1 [SI-109, ((2-(((5S,8S,10aR)-3-Acetyl-8-(((S)-5-amino-1-(benzhydrylamino)-1,5-dioxopentan-2-yl)carbamoyl)-6-oxodecahydropyrrolo[1,2-a][1,5]diazocin-5-yl)carbamoyl)-1H-indol-5-yl)difluoromethyl)phosphonic Acid] |  | no effect | no effect | no effect |  | no effect | only modestly decreases

Source: article PMC8848307 (Journal of medicinal chemistry, 2019)
